Converted amounts (≈) assume the structure as drawn.
Tests used:
Aspergillus flavus = assay: Antifungal activity against Aspergillus flavus ATCC MYA-1004 by broth microdilution assay; type: functional
Candida tropicalis = assay: Antifungal activity against Candida tropicalis ATCC 750 by broth microdilution assay; type: functional
Aspergillus terreus = assay: Antifungal activity against Aspergillus terreus ATCC 28301 by broth microdilution assay; type: functional
HepG2 [1] = assay: Cytotoxicity against human HepG2 cells at 50 uM by neutral red uptake assay; type: functional
Pichia kudriavzevii = assay: Antifungal activity against Candida krusei ATCC 6528 by broth microdilution assay; type: functional
Candida parapsilosis = assay: Antifungal activity against Candida parapsilosis ATCC 21019 by broth microdilution assay; type: functional; settings: Lodderomyces parapsilosis
Aspergillus fumigatus = assay: Antifungal activity against Aspergillus fumigatus ATCC 16424 by broth microdilution assay; type: functional
Aspergillus niger = assay: Antifungal activity against Aspergillus niger ATCC 9042 by broth microdilution assay; type: functional
Clavispora lusitaniae = assay: Antifungal activity against Candida lusitaniae ATCC 42720 by broth microdilution assay; type: functional
Cryptococcus neoformans = assay: Antifungal activity against Cryptococcus neoformans ATCC 24065 by broth microdilution assay
Candida albicans [2] = assay: Antifungal activity against Candida albicans ATCC 36082 by broth microdilution assay; type: functional
Nakaseomyces glabratus = assay: Antifungal activity against Candida glabrata ATCC 34138 by broth microdilution assay; type: functional
HepG2 [3] = assay: Cytotoxicity against human HepG2 cells by neutral red uptake assay; type: functional
Summary of the method: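 Human hepatoma HepG2 cells; neutral red uptake read-out following a previously described protocol; the value is the CC50 (concentration giving half-maximal cytotoxicity); ketoconazole served as reference agent.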

Candida albicans [4] = assay: Antifungal activity against systemic Candida albicans ATCC 36082 infection model in ICR mouse assessed as survival at 20 mg/kg, po; type: functional
Summary of the method: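 C. albicans ATCC 36082 given systemically, about 5 × 10⁵ cells per animal. Oral dosing at 20 mg/kg once daily started 2 h post-infection and continued for 7 consecutive days. Read-out was mean survival days, compared against an untreated infected control group.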

Row | Compound | MIC80 (Aspergillus flavus) | MIC80 (Candida tropicalis) | MIC80 (Aspergillus terreus) | inhibition at 50 µM (HepG2 [1]) | MIC80 (Pichia kudriavzevii) | MIC80 (Candida parapsilosis) | MIC80 (Aspergillus fumigatus) | MIC80 (Aspergillus niger) | MIC80 (Clavispora lusitaniae) | MIC80 (Cryptococcus neoformans) | MIC80 (Candida albicans [2]) | MIC80 (Nakaseomyces glabratus) | CC50 (HepG2 [3]) | Survival (Candida albicans [4])
1 | Cc1nn([C@H](C)[C@](O)(Cn2cncn2)c2ccc(F)cc2F)c2ccc(C(F)(F)F)cc12 | > 16 µg/mL | > 8 µg/mL | > 16 µg/mL | 2.9% | 4 µg/mL (≈ 8.86 µM) | 1 µg/mL (≈ 2.22 µM) | > 16 µg/mL | > 16 µg/mL | 0.25 µg/mL (≈ 0.554 µM) | 1 µg/mL (≈ 2.22 µM) | ≤ 0.015 µg/mL | 8 µg/mL (≈ 17.7 µM) | – | –
2 | Cc1nn([C@H](C)[C@](O)(Cn2cncn2)c2ccc(F)cc2F)c2cccc(F)c12 | > 16 µg/mL | 1 µg/mL (≈ 2.49 µM) | > 16 µg/mL | 8.1% | 1 µg/mL (≈ 2.49 µM) | 0.25 µg/mL (≈ 0.623 µM) | 16 µg/mL (≈ 39.9 µM) | > 16 µg/mL | 0.125 µg/mL (≈ 0.311 µM) | 0.125 µg/mL (≈ 0.311 µM) | ≤ 0.015 µg/mL | 8 µg/mL (≈ 19.9 µM) | – | –
3 | C[C@@H](n1ncc2ccccc21)[C@](O)(Cn1cncn1)c1ccc(F)cc1F | 1 µg/mL (≈ 2.71 µM) | 0.125 µg/mL (≈ 0.338 µM) | 2 µg/mL (≈ 5.41 µM) | – | 0.5 µg/mL (≈ 1.35 µM) | 0.063 µg/mL (≈ 0.171 µM) | 2 µg/mL (≈ 5.41 µM) | 4 µg/mL (≈ 10.8 µM) | 0.063 µg/mL (≈ 0.171 µM) | 0.063 µg/mL (≈ 0.171 µM) | ≤ 0.015 µg/mL | 2 µg/mL (≈ 5.41 µM) | 599 µM | 7.2 days
4 | C[C@@H](n1cc2cc(Br)ccc2n1)[C@](O)(Cn1cncn1)c1ccc(F)cc1F | 0.5 µg/mL (≈ 1.12 µM) | ≤ 0.015 µg/mL | 0.5 µg/mL (≈ 1.12 µM) | – | 0.125 µg/mL (≈ 0.279 µM) | ≤ 0.015 µg/mL | 0.25 µg/mL (≈ 0.558 µM) | 1 µg/mL (≈ 2.23 µM) | ≤ 0.015 µg/mL | ≤ 0.015 µg/mL | ≤ 0.015 µg/mL | 2 µg/mL (≈ 4.46 µM) | 141 µM | 13.5 days
5 | C[C@@H](c1nc(-c2ccc(C#N)cc2)cs1)[C@](O)(Cn1cncn1)c1ccc(F)cc1F [RAVUCONAZOLE] | 0.5 µg/mL (≈ 1.14 µM) | ≤ 0.015 µg/mL | 0.5 µg/mL (≈ 1.14 µM) | – | 0.125 µg/mL (≈ 0.286 µM) | ≤ 0.015 µg/mL | 0.125 µg/mL (≈ 0.286 µM) | 1 µg/mL (≈ 2.29 µM) | ≤ 0.015 µg/mL | ≤ 0.015 µg/mL | ≤ 0.015 µg/mL | 2 µg/mL (≈ 4.57 µM) | – | –
6 | Cc1nn([C@H](C)[C@](O)(Cn2cncn2)c2ccc(F)cc2F)c2ccc(F)cc12 | 8 µg/mL (≈ 19.9 µM) | 4 µg/mL (≈ 9.97 µM) | 4 µg/mL (≈ 9.97 µM) | – | 4 µg/mL (≈ 9.97 µM) | 0.5 µg/mL (≈ 1.25 µM) | 4 µg/mL (≈ 9.97 µM) | 16 µg/mL (≈ 39.9 µM) | 0.125 µg/mL (≈ 0.311 µM) | 0.5 µg/mL (≈ 1.25 µM) | 0.031 µg/mL (≈ 0.0772 µM) | 8 µg/mL (≈ 19.9 µM) | – | –
7 | C[C@@H](n1ncc2cc([N+](=O)[O-])ccc21)[C@](O)(Cn1cncn1)c1ccc(F)cc1F | 1 µg/mL (≈ 2.41 µM) | 0.031 µg/mL (≈ 0.0748 µM) | 2 µg/mL (≈ 4.83 µM) | – | 0.25 µg/mL (≈ 0.603 µM) | 0.031 µg/mL (≈ 0.0748 µM) | 1 µg/mL (≈ 2.41 µM) | 2 µg/mL (≈ 4.83 µM) | ≤ 0.015 µg/mL | 0.063 µg/mL (≈ 0.152 µM) | ≤ 0.015 µg/mL | 4 µg/mL (≈ 9.65 µM) | – | 12.4 days
8 | C[C@@H](n1cc2cc(F)ccc2n1)[C@](O)(Cn1cncn1)c1ccc(F)cc1F | 0.5 µg/mL (≈ 1.29 µM) | 0.125 µg/mL (≈ 0.323 µM) | 0.5 µg/mL (≈ 1.29 µM) | – | 0.5 µg/mL (≈ 1.29 µM) | 0.031 µg/mL (≈ 0.08 µM) | 0.25 µg/mL (≈ 0.645 µM) | 1 µg/mL (≈ 2.58 µM) | ≤ 0.015 µg/mL | 0.063 µg/mL (≈ 0.163 µM) | ≤ 0.015 µg/mL | 4 µg/mL (≈ 10.3 µM) | – | –
9 | C[C@@H](n1cc2c([N+](=O)[O-])cccc2n1)[C@](O)(Cn1cncn1)c1ccc(F)cc1F | 2 µg/mL (≈ 4.83 µM) | 1 µg/mL (≈ 2.41 µM) | 1 µg/mL (≈ 2.41 µM) | – | 4 µg/mL (≈ 9.65 µM) | 0.25 µg/mL (≈ 0.603 µM) | 1 µg/mL (≈ 2.41 µM) | 4 µg/mL (≈ 9.65 µM) | 0.125 µg/mL (≈ 0.302 µM) | 0.063 µg/mL (≈ 0.152 µM) | ≤ 0.015 µg/mL | > 8 µg/mL | – | –
10 | C[C@@H](n1ncc2cc(F)ccc21)[C@](O)(Cn1cncn1)c1ccc(F)cc1F | 4 µg/mL (≈ 10.3 µM) | 0.25 µg/mL (≈ 0.645 µM) | 4 µg/mL (≈ 10.3 µM) | – | 1 µg/mL (≈ 2.58 µM) | 0.125 µg/mL (≈ 0.323 µM) | 4 µg/mL (≈ 10.3 µM) | 8 µg/mL (≈ 20.7 µM) | ≤ 0.015 µg/mL | 0.063 µg/mL (≈ 0.163 µM) | ≤ 0.015 µg/mL | 4 µg/mL (≈ 10.3 µM) | – | –
11 | CC(=O)N1CCN(c2ccc(OCC3COC(Cn4ccnc4)(c4ccc(Cl)cc4Cl)O3)cc2)CC1 (configuration not stated) [KETOCONAZOLE] | – | – | – | – | – | – | – | – | – | – | – | 4 µg/mL (≈ 7.53 µM) | 51 µM | –
12 | CCc1nn([C@H](C)[C@](O)(Cn2cncn2)c2ccc(F)cc2F)c2ccc(F)cc12 | > 16 µg/mL | 2 µg/mL (≈ 4.81 µM) | > 16 µg/mL | – | 2 µg/mL (≈ 4.81 µM) | 0.125 µg/mL (≈ 0.301 µM) | 16 µg/mL (≈ 38.5 µM) | > 16 µg/mL | 0.063 µg/mL (≈ 0.152 µM) | 0.125 µg/mL (≈ 0.301 µM) | ≤ 0.015 µg/mL | 4 µg/mL (≈ 9.63 µM) | – | –
13 | OC(Cn1cncn1)(Cn1cncn1)c1ccc(F)cc1F [FLUCONAZOLE] | > 128 µg/mL | > 8 µg/mL | > 128 µg/mL | – | > 8 µg/mL | > 8 µg/mL | > 128 µg/mL | > 128 µg/mL | 8 µg/mL (≈ 26.1 µM) | 8 µg/mL (≈ 26.1 µM) | 2 µg/mL (≈ 6.53 µM) | > 8 µg/mL | – | –
14 | C[C@@H](n1ncc2cccc([N+](=O)[O-])c21)[C@](O)(Cn1cncn1)c1ccc(F)cc1F | 1 µg/mL (≈ 2.41 µM) | ≤ 0.015 µg/mL | 2 µg/mL (≈ 4.83 µM) | – | 0.5 µg/mL (≈ 1.21 µM) | ≤ 0.015 µg/mL | 2 µg/mL (≈ 4.83 µM) | 4 µg/mL (≈ 9.65 µM) | ≤ 0.015 µg/mL | 0.125 µg/mL (≈ 0.302 µM) | ≤ 0.015 µg/mL | 4 µg/mL (≈ 9.65 µM) | – | –

From ChEMBL document CHEMBL1139935, “Discovery of novel indazole-linked triazoles as antifungal agents” (2007)
